From ChEMBL document CHEMBL1123706, “Design of alternate substrate inhibitors of serine proteases. Synergistic use of alkyl substitution to impede enzyme-catalyzed deacylation” (J Med Chem, 1987)

Columns and labels:
[1] = target: T1, Neutrophil elastase (Homo sapiens) (UniProt P08246)
T1 sequence (whole entry): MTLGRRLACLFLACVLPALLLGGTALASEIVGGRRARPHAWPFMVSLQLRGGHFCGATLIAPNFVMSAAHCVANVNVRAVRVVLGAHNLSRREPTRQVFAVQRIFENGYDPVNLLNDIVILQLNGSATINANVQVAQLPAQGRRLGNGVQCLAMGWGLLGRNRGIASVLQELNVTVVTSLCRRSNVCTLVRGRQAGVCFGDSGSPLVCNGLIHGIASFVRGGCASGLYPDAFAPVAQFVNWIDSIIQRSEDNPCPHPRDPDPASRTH

Neutrophil elastase = target: T2, Neutrophil elastase (Homo sapiens, UniProt P08246); assay: Binding affinity against human leukocyte elastase was determined
T2 sequence (P08246 whole entry): T1 sequence (whole entry)
In short: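 Elastase purified from human leukocytes and assayed by the progress-curve method. Enzyme turnover of a fluorogenic coumarin substrate at about 0.04 Km served as a probe of free enzyme. Buffer was 25 mM K+ HEPES, 1 M NaCl, 0.1% Brij 35, pH 7.8, 25 °C. Read-out was fluorescence at 400 nm excitation and 505 nm emission.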

[2] = target: T1, Neutrophil elastase (Homo sapiens); assay: Rate of deacylation by human leukocyte elastase
In short: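 Otherwise, acyl enzyme was prepared and isolated on Sephadex G-25 at low pH. Deacylation was followed as the return of activity after dilution into assay buffer containing fluorogenic substrate.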

| SMILES | k1 [1] [M⁻¹ s⁻¹] | Ki (Neutrophil elastase) [nM] | k off [2] [s⁻¹] |
| --- | --- | --- | --- |
| CCCNc1nc2cccc(C)c2c(=O)o1 | 56000 | 6 | 0.00034 |
| CCCCCCNc1nc2ccccc2c(=O)o1 | – | 3600 | – |
| CCC(C)Nc1nc2ccccc2c(=O)o1 (centres undefined) | – | 43 | – |
| CCc1cccc2nc(N)oc(=O)c12 | – | 5100 | – |
| CC(C)Nc1nc2ccccc2c(=O)o1 | 59000 | 52 | 0.003 |
| CCNc1nc2cccc(C)c2c(=O)o1 | – | 34 | – |
| CCCCNc1nc2cccc(C)c2c(=O)o1 | – | 23 | – |
| CNc1nc2ccccc2c(=O)o1 | – | 6900 | – |
| CCCCNc1nc2cccc(CC)c2c(=O)o1 | 130000 | 4.2 | 0.00053 |
| Nc1nc2ccccc2c(=O)o1 | – | 63000 | – |
| Cc1cccc2nc(NC(C)C)oc(=O)c12 | – | 1.5 | – |
| CCCCNc1nc2ccccc2c(=O)o1 | – | 84 | – |
| CCNc1nc2ccccc2c(=O)o1 | – | 51 | – |
| CCCNc1nc2ccccc2c(=O)o1 | – | 91 | – |
| CNc1nc2cccc(C)c2c(=O)o1 | 4800 | 31000 | 0.15 |
| CCc1cccc2nc(NC(C)C)oc(=O)c12 | – | 0.94 | – |
